Test results: ChEMBL document CHEMBL4689842, “EUbOPEN Chemogenomics Library wave 1” (2021)

How the values were obtained:
Assay type in all cases: toxicity, cell-based
Fibroblast [1] = test: Multiplex assay against human fibroblast
Method in brief: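 On a CQ1 microscope at 37°C and 5% CO2, live cells were imaged after compound addition. They had been stained at seeding with Hoechst33342, BioTracker Green Microtubule Cytoskeleton Dye, MitoTracker Red and Annexin V Alexa Fluor 680. CellPathfinder machine-learning gating assigned cells to Hoechst high-intensity objects or normal cells, normal cells to healthy, pyknosed or fragmented nuclei, and pyknosed cells to mitotic or apoptotic. Tubulin, mitochondrial-mass and membrane-permeability phenotypes are per cents of healthy-nucleus cells.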

Fibroblast [2] = test: Incucyte cell viability with human fibroblast; conditions: 10 µM, compound concentration 10 uM; further: filed as whole numbers so only -1 and 0 and 1 occur
U2OS = test: Incucyte cell viability with U2OS; conditions: human, 10 µM, compound concentration 10 uM; further: filed as whole numbers so only -1 and 0 and 1 occur
[3] = 12 h, 1 µM, compound concentration 1 uM, replicate 1
[4] = 12 h, 1 µM, compound concentration 1 uM, replicate 2
[5] = 12 h, 10 µM, compound concentration 10 uM, replicate 1
[6] = 12 h, 10 µM, compound concentration 10 uM, replicate 2
[7] = 24 h, 1 µM, compound concentration 1 uM, replicate 1
[8] = 24 h, 1 µM, compound concentration 1 uM, replicate 2
[9] = 24 h, 10 µM, compound concentration 10 uM, replicate 1
[10] = 24 h, 10 µM, compound concentration 10 uM, replicate 2
[11] = 48 h, 1 µM, compound concentration 1 uM, replicate 1
[12] = 48 h, 1 µM, compound concentration 1 uM, replicate 2
[13] = 48 h, 10 µM, compound concentration 10 uM, replicate 1
[14] = 48 h, 10 µM, compound concentration 10 uM, replicate 2
[15] = 0 h, replicate number 2, timepoint 0 hours
[16] = 6 h, replicate number 1, timepoint 6 hours
[17] = 12 h, replicate number 1, timepoint 12 hours
[18] = 18 h, replicate number 1, timepoint 18 hours
[19] = 24 h, replicate number 1, timepoint 24 hours

CCCc1cc(C)[nH]c(=O)c1CNC(=O)c1cc(-c2ccc(N3CCN(C(C)C)CC3)nc2)cc2c1cnn2C(C)C
Population Apoptotic (%) (Fibroblast [1]; [3]): 73% | Population Fragmented Nuclei (%) (Fibroblast [1]; [3]): 26% | Population Healthy Nuclei (%) (Fibroblast [1]; [3]): 41% | Population Hoechst High Intensity Objects (%) (Fibroblast [1]; [3]): 22% | Population Membrane Permeable-Phenotype (%) (Fibroblast [1]; [3]): 4% | Population Mitochondria Different-Phenotype (%) (Fibroblast [1]; [3]): 32% | Population Mitotic Cells (%) (Fibroblast [1]; [3]): 26% | Population Normal (%) (Fibroblast [1]; [3]): 77% | Population Pyknosed Nuclei (%) (Fibroblast [1]; [3]): 31% | Population Tubulin-Different-Phenotype (%) (Fibroblast [1]; [3]): 52% | Total Cell Count (Fibroblast [1]; [3]): 77 | Population Apoptotic (%) (Fibroblast [1]; [4]): 20% | Population Fragmented Nuclei (%) (Fibroblast [1]; [4]): 19% | Population Healthy Nuclei (%) (Fibroblast [1]; [4]): 70% | Population Hoechst High Intensity Objects (%) (Fibroblast [1]; [4]): 10% | Population Membrane Permeable-Phenotype (%) (Fibroblast [1]; [4]): 8% | Population Mitochondria Different-Phenotype (%) (Fibroblast [1]; [4]): 91% | Population Mitotic Cells (%) (Fibroblast [1]; [4]): 80% | Population Normal (%) (Fibroblast [1]; [4]): 89% | Population Pyknosed Nuclei (%) (Fibroblast [1]; [4]): 9% | Population Tubulin-Different-Phenotype (%) (Fibroblast [1]; [4]): 94% | Total Cell Count (Fibroblast [1]; [4]): 56 | Population Apoptotic (%) (Fibroblast [1]; [5]): 48% | Population Fragmented Nuclei (%) (Fibroblast [1]; [5]): 24% | Population Healthy Nuclei (%) (Fibroblast [1]; [5]): 32% | Population Hoechst High Intensity Objects (%) (Fibroblast [1]; [5]): 29% | Population Membrane Permeable-Phenotype (%) (Fibroblast [1]; [5]): 6% | Population Mitochondria Different-Phenotype (%) (Fibroblast [1]; [5]): 21% | Population Mitotic Cells (%) (Fibroblast [1]; [5]): 51% | Population Normal (%) (Fibroblast [1]; [5]): 70% | Population Pyknosed Nuclei (%) (Fibroblast [1]; [5]): 42% | Population Tubulin-Different-Phenotype (%) (Fibroblast [1]; [5]): 69% | Total Cell Count (Fibroblast [1]; [5]): 143 | Population Apoptotic (%) (Fibroblast [1]; [6]): 85% | Population Fragmented Nuclei (%) (Fibroblast [1]; [6]): 13% | Population Healthy Nuclei (%) (Fibroblast [1]; [6]): 47% | Population Hoechst High Intensity Objects (%) (Fibroblast [1]; [6]): 5% | Population Membrane Permeable-Phenotype (%) (Fibroblast [1]; [6]): 79% | Population Mitochondria Different-Phenotype (%) (Fibroblast [1]; [6]): 100% | Population Mitotic Cells (%) (Fibroblast [1]; [6]): 14% | Population Normal (%) (Fibroblast [1]; [6]): 94% | Population Pyknosed Nuclei (%) (Fibroblast [1]; [6]): 38% | Population Tubulin-Different-Phenotype (%) (Fibroblast [1]; [6]): 100% | Total Cell Count (Fibroblast [1]; [6]): 57 | Population Apoptotic (%) (Fibroblast [1]; [7]): 31% | Population Fragmented Nuclei (%) (Fibroblast [1]; [7]): 30% | Population Healthy Nuclei (%) (Fibroblast [1]; [7]): 47% | Population Hoechst High Intensity Objects (%) (Fibroblast [1]; [7]): 16% | Population Membrane Permeable-Phenotype (%) (Fibroblast [1]; [7]): 11% | Population Mitochondria Different-Phenotype (%) (Fibroblast [1]; [7]): 20% | Population Mitotic Cells (%) (Fibroblast [1]; [7]): 68% | Population Normal (%) (Fibroblast [1]; [7]): 83% | Population Pyknosed Nuclei (%) (Fibroblast [1]; [7]): 22% | Population Tubulin-Different-Phenotype (%) (Fibroblast [1]; [7]): 85% | Total Cell Count (Fibroblast [1]; [7]): 86 | Population Apoptotic (%) (Fibroblast [1]; [8]): 33% | Population Fragmented Nuclei (%) (Fibroblast [1]; [8]): 20% | Population Healthy Nuclei (%) (Fibroblast [1]; [8]): 51% | Population Hoechst High Intensity Objects (%) (Fibroblast [1]; [8]): 10% | Population Membrane Permeable-Phenotype (%) (Fibroblast [1]; [8]): 10% | Population Mitochondria Different-Phenotype (%) (Fibroblast [1]; [8]): 78% | Population Mitotic Cells (%) (Fibroblast [1]; [8]): 66% | Population Normal (%) (Fibroblast [1]; [8]): 90% | Population Pyknosed Nuclei (%) (Fibroblast [1]; [8]): 27% | Population Tubulin-Different-Phenotype (%) (Fibroblast [1]; [8]): 82% | Total Cell Count (Fibroblast [1]; [8]): 53 | Population Apoptotic (%) (Fibroblast [1]; [9]): 46% | Population Fragmented Nuclei (%) (Fibroblast [1]; [9]): 21% | Population Healthy Nuclei (%) (Fibroblast [1]; [9]): 43% | Population Hoechst High Intensity Objects (%) (Fibroblast [1]; [9]): 25% | Population Membrane Permeable-Phenotype (%) (Fibroblast [1]; [9]): 4% | Population Mitochondria Different-Phenotype (%) (Fibroblast [1]; [9]): 37% | Population Mitotic Cells (%) (Fibroblast [1]; [9]): 53% | Population Normal (%) (Fibroblast [1]; [9]): 74% | Population Pyknosed Nuclei (%) (Fibroblast [1]; [9]): 35% | Population Tubulin-Different-Phenotype (%) (Fibroblast [1]; [9]): 59% | Total Cell Count (Fibroblast [1]; [9]): 199 | Population Apoptotic (%) (Fibroblast [1]; [10]): 91% | Population Fragmented Nuclei (%) (Fibroblast [1]; [10]): 8% | Population Healthy Nuclei (%) (Fibroblast [1]; [10]): 48% | Population Hoechst High Intensity Objects (%) (Fibroblast [1]; [10]): 9% | Population Membrane Permeable-Phenotype (%) (Fibroblast [1]; [10]): 85% | Population Mitochondria Different-Phenotype (%) (Fibroblast [1]; [10]): 100% | Population Mitotic Cells (%) (Fibroblast [1]; [10]): 8% | Population Normal (%) (Fibroblast [1]; [10]): 90% | Population Pyknosed Nuclei (%) (Fibroblast [1]; [10]): 42% | Population Tubulin-Different-Phenotype (%) (Fibroblast [1]; [10]): 100% | Total Cell Count (Fibroblast [1]; [10]): 60 | Population Apoptotic (%) (Fibroblast [1]; [11]): 66% | Population Healthy Nuclei (%) (Fibroblast [1]; [11]): 50% | Population Hoechst High Intensity Objects (%) (Fibroblast [1]; [11]): 20% | Population Membrane Permeable-Phenotype (%) (Fibroblast [1]; [11]): 7% | Population Mitochondria Different-Phenotype (%) (Fibroblast [1]; [11]): 23% | Population Mitotic Cells (%) (Fibroblast [1]; [11]): 33% | Population Normal (%) (Fibroblast [1]; [11]): 79% | Population Pyknosed Nuclei (%) (Fibroblast [1]; [11]): 15% | Population Tubulin-Different-Phenotype (%) (Fibroblast [1]; [11]): 63% | Total Cell Count (Fibroblast [1]; [11]): 96 | Population Apoptotic (%) (Fibroblast [1]; [12]): 50% | Population Fragmented Nuclei (%) (Fibroblast [1]; [12]): 34% | Population Healthy Nuclei (%) (Fibroblast [1]; [12]): 63% | Population Hoechst High Intensity Objects (%) (Fibroblast [1]; [12]): 10% | Population Membrane Permeable-Phenotype (%) (Fibroblast [1]; [12]): 8% | Population Mitochondria Different-Phenotype (%) (Fibroblast [1]; [12]): 10% | Population Mitotic Cells (%) (Fibroblast [1]; [12]): 50% | Population Normal (%) (Fibroblast [1]; [12]): 90% | Population Pyknosed Nuclei (%) (Fibroblast [1]; [12]): 1% | Population Tubulin-Different-Phenotype (%) (Fibroblast [1]; [12]): 73% | Total Cell Count (Fibroblast [1]; [12]): 120 | Population Apoptotic (%) (Fibroblast [1]; [13]): 77% | Population Fragmented Nuclei (%) (Fibroblast [1]; [13]): 34% | Population Healthy Nuclei (%) (Fibroblast [1]; [13]): 25% | Population Hoechst High Intensity Objects (%) (Fibroblast [1]; [13]): 38% | Population Membrane Permeable-Phenotype (%) (Fibroblast [1]; [13]): 5% | Population Mitochondria Different-Phenotype (%) (Fibroblast [1]; [13]): 63% | Population Mitotic Cells (%) (Fibroblast [1]; [13]): 22% | Population Normal (%) (Fibroblast [1]; [13]): 61% | Population Pyknosed Nuclei (%) (Fibroblast [1]; [13]): 40% | Population Tubulin-Different-Phenotype (%) (Fibroblast [1]; [13]): 68% | Total Cell Count (Fibroblast [1]; [13]): 124 | Population Apoptotic (%) (Fibroblast [1]; [14]): 48% | Population Fragmented Nuclei (%) (Fibroblast [1]; [14]): 22% | Population Healthy Nuclei (%) (Fibroblast [1]; [14]): 41% | Population Hoechst High Intensity Objects (%) (Fibroblast [1]; [14]): 54% | Population Membrane Permeable-Phenotype (%) (Fibroblast [1]; [14]): 0% | Population Mitochondria Different-Phenotype (%) (Fibroblast [1]; [14]): 42% | Population Mitotic Cells (%) (Fibroblast [1]; [14]): 51% | Population Normal (%) (Fibroblast [1]; [14]): 45% | Population Pyknosed Nuclei (%) (Fibroblast [1]; [14]): 35% | Population Tubulin-Different-Phenotype (%) (Fibroblast [1]; [14]): 63% | Total Cell Count (Fibroblast [1]; [14]): 202 | Growth Rate (Fibroblast [2]; [15]): 0 | Growth Rate (Fibroblast [2]; [16]): 0 | Growth Rate (Fibroblast [2]; [17]): 0 | Growth Rate (Fibroblast [2]; 12 h, replicate number 2, timepoint 12 hours): 1 | Growth Rate (Fibroblast [2]; [18]): 0 | Growth Rate (Fibroblast [2]; [19]): 0 | Growth Rate (U2OS; [15]): 0 | Growth Rate (U2OS; [16]): 1 | Growth Rate (U2OS; [17]): 1 | Growth Rate (U2OS; [18]): 0 | Growth Rate (U2OS; [19]): 0 | Growth Rate (U2OS; 24 h, replicate number 2, timepoint 24 hours): 1
